Screening results deposited in PubChem BioAssay by several laboratories.
Hits are enriched below; roughly 1.7% of the tested compounds scored in any of these assays.
Hck-Nef inh = inhibitors of human Hck kinase activated by Nef; Recombinant Hck-YEEI plus Nef, Z-Lyte FRET kinase assay; P08631; AID 463187; 220,000 compounds, 0.68% hits; inhibition, % at 20 µM;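 active = Hck-Nef kinase inhibition above about 50%, limit read from the data; inactive = inhibition below that limit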;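 also: 0% = DMSO with Hck plus Nef and 100% = Hck alone without Nef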
Runt-CBFb FRET = blocks binding of human RUNX1 Runt domain to CBFb. Cerulean-Runt/Venus-CBFb FRET ratio 530/480, 1 h. inhibition, % at 20 µM. 220,000 compounds, 0.46% hits. AID 1496;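 active = inhibition over about 50% at 20 µM in the single-dose screen, limit read from the data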;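 also: 0% = DMSO wells and 100% = excess unlabeled CBFb competitor control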
Target sequence (Q01196 whole entry, looked up, the tested form may be a part): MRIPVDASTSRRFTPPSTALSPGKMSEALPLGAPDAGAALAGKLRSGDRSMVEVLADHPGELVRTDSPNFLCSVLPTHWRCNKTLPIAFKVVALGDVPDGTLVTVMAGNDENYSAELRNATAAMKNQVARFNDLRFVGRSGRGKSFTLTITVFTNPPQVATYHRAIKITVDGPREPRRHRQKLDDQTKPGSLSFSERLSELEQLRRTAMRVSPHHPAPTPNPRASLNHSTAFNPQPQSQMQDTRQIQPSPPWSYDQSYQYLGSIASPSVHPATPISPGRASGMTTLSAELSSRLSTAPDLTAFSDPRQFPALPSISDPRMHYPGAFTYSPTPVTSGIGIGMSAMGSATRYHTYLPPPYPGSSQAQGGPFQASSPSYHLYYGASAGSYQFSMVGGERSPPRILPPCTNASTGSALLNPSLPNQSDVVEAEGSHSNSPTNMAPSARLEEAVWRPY
Target sequence (Q13951 whole entry, looked up, the tested form may be a part): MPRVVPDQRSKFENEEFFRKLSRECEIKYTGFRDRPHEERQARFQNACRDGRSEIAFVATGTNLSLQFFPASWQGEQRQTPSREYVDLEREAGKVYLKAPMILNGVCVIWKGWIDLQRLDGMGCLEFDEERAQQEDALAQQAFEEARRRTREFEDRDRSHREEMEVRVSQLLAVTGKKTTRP
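Doses: 20 µM compound in 1% DMSO | Material: Cerulean-labeled Runt domain protein | Amount: Each fluorescent fusion protein 100 nM | Schedule: Two 1 h room-temperature incubations shielded from light | Measured by: FRET fluorescence | Evaluation: Loss of energy transfer signal | Controls: Unlabeled CBFb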
RanGTP-Impb inh = disruptors of Ran-importin-beta complex formation – biochemical, FRET, CFP-Ran, YFP-importin-beta, homogeneous, primary screen | cell-free CFP-Ran/YFP-importin-beta FRET ratio | 300,000 compounds, 1.1% hits | inhibition, % (concentration not given with the values);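 active = more than half of the replicate wells show a fall in the fluorescence ratio signal beyond about 16%, limit read from the data, passing the limit was not always enough; inconclusive = exactly half of the replicate wells pass the set limit; inactive = fewer than half of replicates pass the limit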;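 also: 0% = DMSO wells and 100% = Ran loaded with GDP instead of GTP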
Runt-SMMHC FRET = blocks binding of human RUNX1 Runt domain to CBFb-SMMHC | Cerulean-Runt/Venus-CBFb-SMMHC FRET ratio 530/480, 1 h | Q01196+Q13951 | AID 1434 | inhibition, % at 20 µM | 220,000 compounds, 0.74% hits;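 active = mean inhibition across duplicate retests at 20 µM reaching about 50%, limit read from the data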;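 also: 0% = DMSO wells and 100% = wells with excess untagged CBFb-SMMHC; inhibitors lower the FRET ratio by blocking Runt binding to CBFb-SMMHC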
Hck Nef conf = Hck-Nef kinase inhibition, confirmation. shares compounds with Hck-Nef inh. Recombinant Hck-YEEI:Nef, Z-Lyte FRET kinase assay. calls only at 10 µM. 1,300 compounds, 28% hits. AID 463188;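 active = average inhibition of at least 50%, with Z-scores no higher than 3 in both the phospho-tyrosine peptide and fluorescence counterscreens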
Numbers without * were called inactive; i = inactive; u = inconclusive; x = no result given; + = active, no number.

SMILES	Hck-Nef inh	Runt-CBFb FRET	RanGTP-Impb inh	Runt-SMMHC FRET	Hck Nef conf
CCc1cc(=O)oc2c(CNC(Cc3ccccc3)C(=O)O)c(O)ccc12 (centres undefined)	x	x	0.8	x	x
Clc1ccccc1-c1nnc2n1CCCCC2	-13.2	1.0	-2.6	-1.8	x
COc1ccc(-c2oc3ncnc(NCCCN4CCOCC4)c3c2-c2ccc(OC)cc2)cc1	93.7*	-1.9	0.7	-7.9	+
C=CCNC(=O)NC(=O)COC(=O)[C@H](C)NS(=O)(=O)c1c(C)c(C)cc(C)c1C	17.1	-0.1	6.4	2.9	x
COc1ccc(/C=c2\s/c(=C\C(=O)C(C)(C)C)[nH]c2=O)cc1O	70.9*	-4.2	u	-36.9	+
CCN(CC)CCCNC(=O)CCC(=O)Nc1ccc2nc(N3CCCCC3)cc(C)c2c1	34.9	-9.5	0.1	-21.7	x
Cc1ccc2c(c1)C(=O)CC1(CCCCCC1)O2	24.4	1.2	2.8	-3.9	x
N#Cc1c2nc3ccccc3nc2n2cc(NC(=O)c3ccc(F)cc3)ccc12	72.2*	-29.9	x	-66.4	i
O=C(Cc1ccccc1)NCC(=O)OCc1ccc([N+](=O)[O-])cc1	-0.6	-1.0	4.3	-2.3	x
CCOC(=O)c1c(NC(=S)Nc2ccccc2)sc2c1CC(C)(C)SC2	1.5	8.3	1.3	6.8	x
Cc1ccc(-c2nnc(-c3ccc(NC(=O)c4ccco4)cc3)o2)cc1	108.0*	-3.4	5.0	-8.5	i
COc1cc(-c2nc(-c3ccc4c(c3)-c3ccccc3S4(=O)=O)c(-c3ccccc3)[nH]2)cc(OC)c1OC	-25.8	-53.0	-6.6	-108.1	x
Cc1cccc(NC(=S)N/N=C/c2cccc([N+](=O)[O-])c2)c1	0.7	1.3	-1.1	0.1	x
CCN1CCN(Cc2ccc(NC(=O)c3ccc(C)c(NC(=O)c4ccno4)c3)cc2C(F)(F)F)CC1	101.2*	0.7	-1.2	2.9	+
Cc1ccc(NC(=S)NNC(=O)c2nnn(-c3ccccc3)c2C)cc1	3.4	3.5	6.6	6.1	x
CCOc1cc(/C=N/N=C2/NC(=O)C(CC(=O)O)S2)ccc1OCc1ccc(Cl)cc1Cl (centres undefined)	53.7*	5.1	0.9	-16.3	i
CCc1c(O)cc(=O)n(-c2ccccc2)c1-c1ccccc1	1.3	-3.2	-0.5	-43.8	x
COc1ccccc1CNC(=O)/C=C/c1ccc(Br)o1	90.9*	11.6	-2.6	2.2	+
O=C1CN(C(=O)COC(=O)c2cc(S(=O)(=O)N3CCOCC3)ccc2Cl)c2ccccc2N1	17.1	0.7	4.3	0.6	x
O=C/C=C/c1coc2ccc3ccccc3c2c1=O	-21.0	0.6	0.9	-4.2	x
O=C(/C=C/c1ccco1)NC(=S)Nc1ccccc1O	53.7*	-17.6	-3.6	-82.2	+
O=C(NCCC1=CCCCC1)C1CCN(S(=O)(=O)c2ccccc2C(F)(F)F)CC1	x	x	0.1	x	x
O=C(Cc1ccccc1)N/N=C/c1cc(Br)cc(Cl)c1O	4.8	28.3	18.1*	91.8*	x
O=C(N/N=C/c1ccc(Cl)c([N+](=O)[O-])c1)c1cc(-c2ccc3c4c(cccc24)CC3)n[nH]1	61.6*	-2.7	-1.0	-3.3	i
Cc1cc(C)c2nc(-c3ccccn3)cc(C(=O)Nc3ccc(S(=O)(=O)Nc4onc(C)c4C)cc3)c2c1	71.0*	2.9	-4.4	-13.8	+
SMILES	Hck-Nef inh	Runt-CBFb FRET	RanGTP-Impb inh	Runt-SMMHC FRET	Hck Nef conf
COCCN(C(=O)CCC(=O)Nc1nccs1)C(C(=O)NCCC(C)C)c1ccc(OC)cc1 (centres undefined)	x	x	0.6	x	x
Cc1[nH][nH]c(=O)c1C(c1c(C)[nH][nH]c1=O)c1cn(Cc2cccc3ccccc23)c2ccccc12	-0.5	-1.3	x	-5.9	x
CSc1ncccc1C(=O)NC(C)C1CC2CCC1C2 (centres undefined)	25.2	0.1	-3.6	0.9	x
CC(=O)N1N=C(c2ccco2)CC1c1cc2ccc(C)cc2nc1Cl (centres undefined)	18.6	0.0	u	-2.3	x
O=C(NCC1CCCN1S(=O)(=O)c1cccs1)c1cccc(Cl)c1 (centres undefined)	x	x	2.6	x	x
CCC(CO)[n+]1c(C)cc(/C=C2\Sc3ccccc3N2Cc2ccccc2)cc1C (centres undefined)	2.3	42.9	x	63.8*	x
Cc1c(Br)c(=O)oc2c(Br)c(O)ccc12	71.3*	20.8	3.0	86.1*	i
c1ccc(-c2oc3ncnc(NCCCN4CCOCC4)c3c2-c2ccccc2)cc1	60.5*	0.7	6.2	0.3	+
O=C1NN(c2ccccc2)C(=O)/C1=C/c1ccc(-c2ccc(Cl)c(C(=O)O)c2)o1	32.7	6.9	4.5	8.2	x
NS(=O)(=O)c1ccc(N/N=C/c2ccc(O)cc2O)c([N+](=O)[O-])c1	92.5*	-0.6	u	0.2	+
CCOC(=O)CNc1c(-c2ccc(Cl)cc2)nc2cnccn12	-14.8	27.9	33.3*	59.8	x
Cc1ccc(-c2cc(-c3ccccc3)[nH]c(=S)c2C#N)cc1	1.3	5.3	-1.5	0.6	x
O=C1NCCC/C1=N\Nc1ccc(Br)cc1	22.0	0.5	1.0	-2.3	x
COc1ccc(C(=O)N2CCN(c3nc4cc(C)ccc4cc3C#N)CC2)c(OC)c1	3.5	7.9	3.1	9.8	x
COc1ccc(-c2csc(NC(=O)c3ccccc3NS(=O)(=O)c3ccc(F)c(F)c3)n2)cc1	79.9*	-4.2	1.7	-6.1	+
Cc1sc2ncn(CC(=O)NCCCC(=O)Nc3ccc(C(C)C)cc3)c(=O)c2c1C	x	x	-0.8	x	x
COC(=O)c1c(NC(=O)Cc2ccccc2)sc2c1CCN(C(C)C)C2	x	x	0.7	x	x
CCCCCCc1cc2cc(S(=O)(=O)c3ccc(F)cc3)c(=O)oc2cc1O	119.8*	19.2	166.5*	63.2*	x
COc1ccc(-c2oc3ncnc(NCCN4CCOCC4)c3c2-c2ccc(OC)cc2)cc1	66.4*	-2.8	u	-2.2	+
Cc1ccc(CNC(=O)c2ccc3c(=O)n(CC4CCCO4)c(=S)[nH]c3c2)cc1 (centres undefined)	19.9	2.3	-1.9	-4.0	x
COc1cc(OC)c2c(-c3ccccc3)cc(=O)oc2c1C(CCN1CCN(c2ccccc2)CC1)c1ccc(N(C)C)cc1 (centres undefined)	16.2	-0.3	-0.3	-1.7	x
Cc1ccc(NC(=S)N2CCN(Cc3ccccc3)CC2)cc1	24.9	-2.2	-0.2	2.0	x
C=CCn1c(SCC(=O)Nc2ccc(-c3nc4ccc(C)cc4s3)cc2)nnc1-c1ccccc1	78.0*	4.2	4.4	1.9	+
COc1ccc(CNC2CC(C)N(C)CC2C)cc1OC (centres undefined)	x	x	0.8	x	x
Cc1ccc2nc(NC(=O)c3cccc(-c4cc5ccccc5oc4=O)c3)sc2c1	63.2*	-7.1	-1.6	-1.8	i
Cc1ccccc1Nc1cc2ccccc2c(=O)[nH]1	-0.4	-3.2	17.4*	-32.3	x
CCOC(=O)C[n+]1c(C)ccc2c1CCC2	12.9	-0.6	0.0	3.5	x
Cc1ccccc1C(=O)Nc1nc2c(C)csc2c(=O)s1	78.3*	7.3	-1.1	16.4	i
